# How the values were obtained:
# [1] = test system: Staphylococcus aureus; assay: Minimal inhibitory concentration of compound against Staphylococcus aureus Tour determined in iso-sensitest broth supplemented with 30% bovine serum and an inoculum of 10e4 cfu/mL
# [2] = test system: Staphylococcus epidermidis; assay: Minimal inhibitory concentration of compound against […] ATCC 12228; format: functional
# [3] = test system: Staphylococcus aureus; assay: Minimal inhibitory concentration of compound against Staphylococcus aureus Tour; format: functional
# Method in brief: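 Broth MIC by 2-fold serial dilution in microtiter format, in Iso-sensitest broth, with a final inoculum of about 10⁴ cfu/mL. Plates were incubated 18–24 h at 37 °C. MIC was taken as the lowest concentration with no visible growth.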
# [4] = test system: Staphylococcus aureus; assay: Minimal inhibitory concentration of compound against Staphylococcus aureus Tour in an inoculum of 10e6 cfu/mL; format: functional
# Method in brief: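 Twofold microtiter broth dilution in Iso-sensitest broth, with the inoculum raised to 10⁶ cfu/mL. After 18–24 h at 37 °C, MIC was read as the lowest concentration giving no visible growth.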
# [5] = test system: Streptococcus pneumoniae; assay: Minimal inhibitory concentration of compound against Streptococcus pneumoniae UC41; format: functional
# Method in brief: (§1)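 Streptococci were tested by 2-fold broth microdilution in Todd-Hewitt broth, with a final inoculum of about 10⁴ cfu/mL. After 18–24 h at 37 °C, MIC was read as the lowest concentration with no visible growth.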
# [6] = test system: Enterococcus faecalis; assay: Minimal inhibitory concentration of compound against Streptococcus faecalis AACC7080; format: functional
# Method in brief: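 For S. faecalis, 2-fold dilution MIC in a microtiter system using Iso-sensitest broth and a final inoculum of about 10⁴ cfu/mL. Incubation was 18–24 h at 37 °C. The endpoint was the lowest concentration without visible growth.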
# [7] = test system: Streptococcus pyogenes; assay: Minimal inhibitory concentration of compound against Streptococcus pyogenes C203; format: functional
# Method in brief: as §1
# [8] = Association constant for compound at 31 degree C was determined; format: ADME
# Method in brief: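 UV difference spectroscopy at 31 °C. Antibiotic at 25 μM in 10% methanol/0.02 M sodium citrate buffer, pH 5, sat in sample and reference cells (4-cm path). Ac-D-Ala-D-Ala was added from a 4 mM stock to the sample cell, with buffer added to the reference. The absorbance change was read at 282–285 nm. K_A came from Scatchard plots, with antibiotic concentration set by UV at 279 nm.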
Structure (SMILES),MIC [1],MIC [2],MIC [3],MIC [4],MIC [5],MIC [6],MIC [7],KA [8]
CN(C)CCCNC(=O)[C@H]1NC(=O)[C@H]2NC(=O)[C@H](NC(=O)[C@@H]3NC(=O)[C@H]4NC(=O)[C@@H](Cc5ccc(c(Cl)c5)Oc5cc3cc(c5O)Oc3ccc(cc3Cl)[C@H]2O)NC(=O)[C@H](N)c2ccc(O)c(c2)Oc2cc(O)cc4c2)c2ccc(O)c(c2)-c2c(O)cc(O)cc21,0.25 µg/mL,0.016 µg/mL,0.06 µg/mL,0.12 µg/mL,0.06 µg/mL,0.12 µg/mL,0.06 µg/mL,
CC(=O)N[C@@H]1[C@H](O[C@@H]2c3ccc(c(Cl)c3)Oc3cc4cc(c3O)Oc3ccc(cc3Cl)C[C@H]3NC(=O)[C@H](N)c5ccc(O)c(c5)Oc5cc(O)cc(c5)[C@H](NC3=O)C(=O)N[C@H]4C(=O)N[C@H]3C(=O)N[C@@H]2C(=O)N[C@H](C(=O)O)c2cc(O)cc(O)c2-c2cc3ccc2O)O[C@@H](CO)[C@@H](O)[C@@H]1O,0.5 µg/mL,0.12 µg/mL,0.5 µg/mL,0.25 µg/mL,1 µg/mL,1 µg/mL,0.5 µg/mL,
N[C@H]1C(=O)N[C@@H]2Cc3ccc(c(Cl)c3)Oc3cc4cc(c3O)Oc3ccc(cc3Cl)[C@@H](O)[C@@H]3NC(=O)[C@H](NC(=O)[C@@H]4NC(=O)[C@@H](NC2=O)c2cc(O)cc(c2)Oc2cc1ccc2O)c1ccc(O)c(c1)-c1c(O)cc(O)cc1[C@@H](C(=O)NC1CN2CCC1CC2)NC3=O (stereo partly drawn),0.5 µg/mL,0.06 µg/mL,0.12 µg/mL,0.12 µg/mL,0.06 µg/mL,0.12 µg/mL,0.06 µg/mL,
CC(=O)N[C@@H]1[C@H](O[C@@H]2c3ccc(c(Cl)c3)Oc3cc4cc(c3O)Oc3ccc(cc3Cl)C[C@H]3NC(=O)[C@H](N)c5ccc(O)c(c5)Oc5cc(O)cc(c5)[C@H](NC3=O)C(=O)N[C@H]4C(=O)N[C@H]3C(=O)N[C@@H]2C(=O)N[C@H](C(=O)O)c2cc(O)cc(O[C@H]4O[C@H](CO)[C@@H](O)[C@@H](O)[C@@H]4O)c2-c2cc3ccc2O)O[C@@H](CO)[C@@H](O)[C@@H]1O,0.5 µg/mL,0.25 µg/mL,0.25 µg/mL,0.5 µg/mL,0.5 µg/mL,2 µg/mL,0.5 µg/mL,
CCCCCCCCCC(=O)N[C@@H]1[C@H](Oc2c3cc4cc2Oc2ccc(cc2Cl)[C@@H](O[C@@H]2O[C@@H](CO)[C@@H](O)[C@H](O)[C@@H]2NC(C)=O)[C@@H]2NC(=O)[C@H](NC(=O)[C@@H]4NC(=O)[C@H]4NC(=O)[C@@H](Cc5ccc(c(Cl)c5)O3)NC(=O)[C@H](N)c3ccc(O)c(c3)Oc3cc(O)cc4c3)c3ccc(O)c(c3)-c3c(O[C@H]4O[C@H](CO)[C@@H](O)[C@@H](O)[C@@H]4O)cc(O)cc3[C@@H](C(=O)O)NC2=O)O[C@@H](CO)[C@@H](O)[C@@H]1O,0.5 µg/mL,0.25 µg/mL,0.12 µg/mL,0.5 µg/mL,0.06 µg/mL,0.12 µg/mL,0.06 µg/mL,1100000 M⁻¹
O=C1Cc2ccc(O)c(c2)Oc2cc(O)cc(c2)[C@@H]2NC(=O)[C@@H](Cc3ccc(c(Cl)c3)Oc3cc4cc(c3O)Oc3ccc(cc3Cl)[C@@H](O)[C@@H]3NC(=O)[C@H](NC(=O)[C@@H]4NC2=O)c2ccc(O)c(c2)-c2c(O)cc(O)cc2[C@@H](C(=O)O)NC3=O)N1,1 µg/mL,0.25 µg/mL,0.12 µg/mL,0.25 µg/mL,0.06 µg/mL,0.12 µg/mL,0.06 µg/mL,11000 M⁻¹
CCCCCCCCCC(=O)N[C@@H]1[C@H](Oc2c3cc4cc2Oc2ccc(cc2Cl)[C@@H](O[C@@H]2O[C@@H](CO)[C@@H](O)[C@H](O)[C@@H]2NC(C)=O)[C@@H]2NC(=O)[C@H](NC(=O)[C@@H]4NC(=O)[C@H]4NC(=O)[C@@H](Cc5ccc(c(Cl)c5)O3)NC(=O)[C@H](N)c3ccc(O)c(c3)Oc3cc(O)cc4c3)c3ccc(O)c(c3)-c3c(O[C@H]4O[C@H](CO)[C@@H](O)[C@@H](O)[C@@H]4O)cc(O)cc3[C@@H](C(=O)N(C)C)NC2=O)O[C@@H](CO)[C@@H](O)[C@@H]1O,0.5 µg/mL,0.06 µg/mL,0.12 µg/mL,0.12 µg/mL,0.06 µg/mL,0.12 µg/mL,0.06 µg/mL,
CN(C)CCCNC(=O)[C@H]1NC(=O)[C@H]2NC(=O)[C@H](NC(=O)[C@@H]3NC(=O)[C@H]4NC(=O)[C@@H](Cc5ccc(c(Cl)c5)Oc5cc3cc(c5O)Oc3ccc(cc3Cl)[C@H]2O)NC(=O)Cc2ccc(O)c(c2)Oc2cc(O)cc4c2)c2ccc(O)c(c2)-c2c(O)cc(O)cc21,4 µg/mL,0.12 µg/mL,0.12 µg/mL,0.12 µg/mL,0.2 µg/mL,0.12 µg/mL,0.12 µg/mL,
CC(=O)N[C@@H]1[C@H](O[C@@H]2c3ccc(c(Cl)c3)Oc3cc4cc(c3O)Oc3ccc(cc3Cl)C[C@H]3NC(=O)Cc5ccc(O)c(c5)Oc5cc(O)cc(c5)[C@H](NC3=O)C(=O)N[C@H]4C(=O)N[C@H]3C(=O)N[C@@H]2C(=O)N[C@H](C(=O)O)c2cc(O)cc(O[C@H]4O[C@H](CO)[C@@H](O)[C@@H](O)[C@@H]4O)c2-c2cc3ccc2O)O[C@@H](CO)[C@@H](O)[C@@H]1O,16 µg/mL,1 µg/mL,2 µg/mL,8 µg/mL,4 µg/mL,4 µg/mL,4 µg/mL,
CC(=O)N[C@@H]1[C@H](O[C@@H]2c3ccc(c(Cl)c3)Oc3cc4cc(c3O)Oc3ccc(cc3Cl)C[C@H]3NC(=O)Cc5ccc(O)c(c5)Oc5cc(O)cc(c5)[C@H](NC3=O)C(=O)N[C@H]4C(=O)N[C@H]3C(=O)N[C@@H]2C(=O)N[C@H](C(=O)O)c2cc(O)cc(O)c2-c2cc3ccc2O)O[C@@H](CO)[C@@H](O)[C@@H]1O,16 µg/mL,1 µg/mL,2 µg/mL,2 µg/mL,2 µg/mL,8 µg/mL,8 µg/mL,
O=C1Cc2ccc(O)c(c2)Oc2cc(O)cc(c2)[C@@H]2NC(=O)[C@@H](Cc3ccc(c(Cl)c3)Oc3cc4cc(c3O)Oc3ccc(cc3Cl)[C@@H](O)[C@@H]3NC(=O)[C@H](NC(=O)[C@@H]4NC2=O)c2ccc(O)c(c2)-c2c(O)cc(O)cc2[C@@H](C(=O)NC2CN4CCC2CC4)NC3=O)N1 (stereo partly drawn),4 µg/mL,0.12 µg/mL,0.12 µg/mL,0.25 µg/mL,0.12 µg/mL,0.25 µg/mL,0.12 µg/mL,22000 M⁻¹
CCCCCCCCCC(=O)N[C@@H]1[C@H](Oc2c3cc4cc2Oc2ccc(cc2Cl)[C@@H](O[C@@H]2O[C@@H](CO)[C@@H](O)[C@H](O)[C@@H]2NC(C)=O)[C@@H]2NC(=O)[C@H](NC(=O)[C@@H]4NC(=O)[C@H]4NC(=O)[C@@H](Cc5ccc(c(Cl)c5)O3)NC(=O)Cc3ccc(O)c(c3)Oc3cc(O)cc4c3)c3ccc(O)c(c3)-c3c(O[C@H]4O[C@H](CO)[C@@H](O)[C@@H](O)[C@@H]4O)cc(O)cc3[C@@H](C(=O)N(C)C)NC2=O)O[C@@H](CO)[C@@H](O)[C@@H]1O,4 µg/mL,0.12 µg/mL,0.12 µg/mL,1 µg/mL,0.12 µg/mL,0.25 µg/mL,0.12 µg/mL,200000 M⁻¹

# Reference: ChEMBL document CHEMBL1124384, “Deaminoteicoplanin and its derivatives. Synthesis, antibacterial activity, and binding strength to Ac-D-Ala-D-Ala” (J Med Chem, 1989)
